Reference: publication PMC11008256 (Cell reports. Physical science, 2024)
Where a name gives a salt, the structure may show the parent alone. Ends that are not written are not given here. Peptide text beside a SMILES is read from it.

Key:
[1] = Peptide:polysaccharide aggregation assay; parameters: species or system Klebsiella pneumoniae; conditions: 100 μmol L^−1 peptide, 300 μg mL^−1 polysaccharide
How it was run: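 Polysaccharide hot-phenol-extracted from an overnight LB culture (60 min, 68°C; chloroform; ethanol precipitation) and quantified by uronic acid assay. Mixed with peptide in 10 mM potassium phosphate, then immediately spun 15,600 rpm for 15 min. Pellets resuspended in water, run on 4–8% bis-tris SDS-PAGE beside 2 µg purified polysaccharide, and Alcian blue-stained. Band density measured with the no-peptide control subtracted as background. Triplicate; ±SEM.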

[2] = tested on: pre-formed biofilms of K. pneumoniae NTUH K2044; assay: Biofilm eradication; type: cell-based, Klebsiella pneumoniae; conditions: 60 μmol L^−1, 24 h
How it was run: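 Overnight NTUH K2044 culture diluted to OD600 0.5 in TSB + 0.5% glucose. Biofilms grown 24 h at 37°C static in 35 mm dishes. Peptide diluted in BSA buffer (0.2% BSA, 0.01% acetic acid) plus MHB; untreated control received buffer plus MHB. Treatment 24 h at 37°C static. Dispersed cells and PBS-washed (×3), PBS-resuspended biofilm plated for CFU mL-1. ±SEM; one-way ANOVA with Dunnett versus untreated.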

[3] = tested on: K. pneumoniae NTUH K2044 biofilm matrix polysaccharides; assay: Confocal microscopy imaging of biofilm polysaccharide matrix; type: cell-based, Klebsiella pneumoniae
[4] = tested on: K. pneumoniae NTUH K2044; assay: Antimicrobial activity, broth microdilution MIC; type: cell-based, Klebsiella pneumoniae; conditions: LB used for MIC testing to determine dosage for skin model
How it was run: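 Log-phase cells (an overnight LB culture diluted 1:100 in MHB at 37°C) seeded at 1 × 10^6 CFU mL-1 in LB for skin-model dosing, rather than the usual MHB. Peptide and polymyxin B control prepared in BSA buffer and tested at 0.0625–128 µmol L-1. Growth read as OD600; three independent replicates.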

[5] = tested on: Human red blood cells; assay: Hemolytic activity assay; type: cell-based; conditions: 1 to 128 μmol L^−1, 4 h room temperature, absorbance 405 nm
[6] = tested on: K. pneumoniae NTUH K2044; assay: Skin abscess mouse model; type: in vivo, female CD-1 mice; conditions: single topical dose at MIC, monitored 4 days, n = 6

Row | Compound | aggregation with extracellular polysaccharides (in words) [1] | biofilm and dispersed CFU mL^−1 [2] | effect on biofilm polysaccharide matrix (confocal) ([3]; 15 μmol L^−1, 24 h, concanavalin A Texas red stain) | effect on biofilm polysaccharide matrix (confocal) ([3]; 60 μmol L^−1, 24 h) | MIC used as dose for skin model [4] [µM] | hemolysis [5] | mouse weight changes, skin damage (proxy of toxicity) [6]
1 | PRPIPRPLPFPRPGPRPIPRPLPFPRPGPRPIPRP [Bac7 (24–59)] | highest aggregation potential | did not significantly change | drop in overall height (30 μm) and moderate change in the polysaccharide matrix | polysaccharide matrix loss from the upper layers of the biofilm |  |  | 
2 | RRIRPRPPRLPRPRPRPLPFPRPGPRPIPRPLPFP [Bac7 (1–35)] |  |  |  |  | 2 | limited ability to lyse red blood cells | No variations in weight, damage to the skin tissue, or other harmful consequences
3 | CC[C@H](C)CCCCC(=O)N[C@@H](CCN)C(=O)N[C@H](C(=O)N[C@@H](CCN)C(=O)N[C@H]1CCNC(=O)[C@H]([C@@H](C)O)NC(=O)[C@H](CCN)NC(=O)[C@H](CCN)NC(=O)[C@H](CC(C)C)NC(=O)[C@@H](Cc2ccccc2)NC(=O)[C@H](CCN)NC1=O)[C@@H](C)O [polymyxin B, polymyxin B sulfate, reference compound] (HELM PEPTIDE1{[CC[C@H](C)CCCCC(=O)[*:2]].[Dab].T.[Dab].[Dab].[Dab].[dF].L.[Dab].[Dab].T}$PEPTIDE1,PEPTIDE1,5:R3-11:R2$$$V2.0; N-terminus assumed; bridges inferred) |  |  |  |  | 1 |  | No variations in weight, damage to the skin tissue, or other harmful consequences
